Assays:
[1] = biological target: Phosphatidylinositol 4,5-bisphosphate 3-kinase catalytic subunit alpha isoform (Homo sapiens, UniProt P42336); test: Inhibition of PI3Kalpha (unknown origin) using PIP2/PS as substrate after 1 hr by luciferase-based luminescence assay
Homo sapiens = species on record: Homo sapiens; test: Selectivity ratio of IC50 for mTOR (unknown origin) to IC50 for PI3Kalpha (unknown origin)
[2] = biological target: Serine/threonine-protein kinase mTOR (Homo sapiens, UniProt P42345); test: Inhibition of mTOR (unknown origin) using GFP-4E-BP1 as substrate after 1 hr by TR-FRET assay
[3] = Efflux ratio of apparent permeability across basolateral to apical side over apical to basolateral side in human Caco2 cells; assay type: ADME, cell-based; settings: Caco-2
[4] = Apparent permeability across apical to basolateral side in human Caco2 cells at 10 uM after 1.5 hrs by LC/MS/MS analysis; assay type: ADME, cell-based; settings: Caco-2
[5] = biological target: Phosphatidylinositol 4,5-bisphosphate 3-kinase catalytic subunit beta isoform (Homo sapiens, UniProt P42338); test: Inhibition of PI3Kbeta (unknown origin) using PIP2/PS as substrate after 1 hr by luciferase-based luminescence assay
T47D = test: Cytotoxicity against human T47D cells harboring PIK3CA mutant assessed as growth inhibition after 4 days by CellTiter-Glo luminescent cell viability assay; assay type: functional, cell-based; settings: 96 h
Method in brief: (§1)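 Proliferation panel of human cancer lines carrying either a PIK3CA mutation or a PTEN deletion, with A549 as the one line carrying neither. Growth inhibition is reported as IC50.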

[6] = biological target: Phosphatidylinositol 4,5-bisphosphate 3-kinase catalytic subunit gamma isoform (Homo sapiens, UniProt P48736); test: Inhibition of PI3Kgamma (unknown origin) using PIP2/PS as substrate after 1 hr by luciferase-based luminescence assay
U-87 MG = test: Cytotoxicity against human U87MG cells harboring PTEN deletion mutant assessed as growth inhibition after 4 days by CellTiter-Glo luminescent cell viability assay; assay type: functional, cell-based, U-87MG ATCC; settings: 96 h; method in brief: as §1
A549 = test: Cytotoxicity against PTEN deletion mutant/PIK3CA mutant-deficient human A549 cells assessed as growth inhibition after 4 days by CellTiter-Glo luminescent cell viability assay; assay type: functional, cell-based; settings: A549, 96 h; method in brief: as §1
[7] = Cytotoxicity against human H460 cells harboring PIK3CA mutant assessed as growth inhibition after 4 days by CellTiter-Glo luminescent cell viability assay; assay type: functional, cell-based; settings: NCI-H460, 96 h; method in brief: as §1
[8] = biological target: T1, Phosphatidylinositol 4,5-bisphosphate 3-kinase catalytic subunit delta isoform (Homo sapiens, UniProt O00329); test: Inhibition of PI3Kdelta (unknown origin) using PIP2/PS as substrate after 1 hr by luciferase-based luminescence assay
T1 sequence (O00329 whole entry): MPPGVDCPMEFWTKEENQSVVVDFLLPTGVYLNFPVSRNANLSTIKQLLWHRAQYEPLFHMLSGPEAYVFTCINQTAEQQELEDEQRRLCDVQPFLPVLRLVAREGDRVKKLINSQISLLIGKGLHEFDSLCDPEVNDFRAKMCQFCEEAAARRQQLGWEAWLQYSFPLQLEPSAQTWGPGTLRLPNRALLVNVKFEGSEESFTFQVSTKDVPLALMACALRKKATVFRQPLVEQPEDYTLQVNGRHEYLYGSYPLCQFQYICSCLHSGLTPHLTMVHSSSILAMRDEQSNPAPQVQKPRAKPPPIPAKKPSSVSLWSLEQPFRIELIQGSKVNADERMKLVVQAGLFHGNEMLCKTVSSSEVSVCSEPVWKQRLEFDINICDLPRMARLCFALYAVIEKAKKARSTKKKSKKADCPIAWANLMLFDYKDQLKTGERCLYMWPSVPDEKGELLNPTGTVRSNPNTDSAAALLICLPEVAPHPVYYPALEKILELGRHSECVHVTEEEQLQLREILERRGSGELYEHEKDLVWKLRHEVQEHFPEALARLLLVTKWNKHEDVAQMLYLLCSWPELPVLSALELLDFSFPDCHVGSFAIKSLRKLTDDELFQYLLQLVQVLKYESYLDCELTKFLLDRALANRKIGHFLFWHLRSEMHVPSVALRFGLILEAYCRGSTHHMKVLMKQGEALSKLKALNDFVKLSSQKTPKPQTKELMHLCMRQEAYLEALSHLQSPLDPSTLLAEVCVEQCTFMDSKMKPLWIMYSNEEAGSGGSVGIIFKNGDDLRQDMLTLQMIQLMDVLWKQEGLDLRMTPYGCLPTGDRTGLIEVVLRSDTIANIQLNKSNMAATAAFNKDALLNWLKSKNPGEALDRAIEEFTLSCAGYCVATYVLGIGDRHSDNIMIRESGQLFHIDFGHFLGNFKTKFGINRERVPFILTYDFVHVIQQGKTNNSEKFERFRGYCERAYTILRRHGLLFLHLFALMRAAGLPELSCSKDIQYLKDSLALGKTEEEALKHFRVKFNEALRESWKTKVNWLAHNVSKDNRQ

[9] = Apparent permeability across basolateral to apical side in human Caco2 cells at 10 uM after 1.5 hrs by LC/MS/MS analysis; assay type: ADME, cell-based; settings: Caco-2
NCI-H1975 = test: Cytotoxicity against human NCI-H1975 cells harboring PIK3CA mutant assessed as growth inhibition after 4 days by CellTiter-Glo luminescent cell viability assay; assay type: functional, cell-based; settings: NCI-H1975, 96 h; method in brief: as §1
[10] = Permeability of the compound after 5 hrs by PAMPA; assay type: physicochemical; settings: read-out: permeability
SK-OV-3 = test: Cytotoxicity against human SKOV3 cells harboring PIK3CA mutant assessed as growth inhibition after 4 days by CellTiter-Glo luminescent cell viability assay; assay type: functional, cell-based; settings: SK-OV-3, 96 h; method in brief: as §1
[11] = Inhibition of PI3K in human T47D cells assessed as inhibition of AKT phosphorylation at Ser 473 after 4 hrs by Western blot analysis; assay type: cell-based

Sequence of Phosphatidylinositol 4,5-bisphosphate 3-kinase catalytic subunit alpha isoform (P42336 whole entry, canonical isoform): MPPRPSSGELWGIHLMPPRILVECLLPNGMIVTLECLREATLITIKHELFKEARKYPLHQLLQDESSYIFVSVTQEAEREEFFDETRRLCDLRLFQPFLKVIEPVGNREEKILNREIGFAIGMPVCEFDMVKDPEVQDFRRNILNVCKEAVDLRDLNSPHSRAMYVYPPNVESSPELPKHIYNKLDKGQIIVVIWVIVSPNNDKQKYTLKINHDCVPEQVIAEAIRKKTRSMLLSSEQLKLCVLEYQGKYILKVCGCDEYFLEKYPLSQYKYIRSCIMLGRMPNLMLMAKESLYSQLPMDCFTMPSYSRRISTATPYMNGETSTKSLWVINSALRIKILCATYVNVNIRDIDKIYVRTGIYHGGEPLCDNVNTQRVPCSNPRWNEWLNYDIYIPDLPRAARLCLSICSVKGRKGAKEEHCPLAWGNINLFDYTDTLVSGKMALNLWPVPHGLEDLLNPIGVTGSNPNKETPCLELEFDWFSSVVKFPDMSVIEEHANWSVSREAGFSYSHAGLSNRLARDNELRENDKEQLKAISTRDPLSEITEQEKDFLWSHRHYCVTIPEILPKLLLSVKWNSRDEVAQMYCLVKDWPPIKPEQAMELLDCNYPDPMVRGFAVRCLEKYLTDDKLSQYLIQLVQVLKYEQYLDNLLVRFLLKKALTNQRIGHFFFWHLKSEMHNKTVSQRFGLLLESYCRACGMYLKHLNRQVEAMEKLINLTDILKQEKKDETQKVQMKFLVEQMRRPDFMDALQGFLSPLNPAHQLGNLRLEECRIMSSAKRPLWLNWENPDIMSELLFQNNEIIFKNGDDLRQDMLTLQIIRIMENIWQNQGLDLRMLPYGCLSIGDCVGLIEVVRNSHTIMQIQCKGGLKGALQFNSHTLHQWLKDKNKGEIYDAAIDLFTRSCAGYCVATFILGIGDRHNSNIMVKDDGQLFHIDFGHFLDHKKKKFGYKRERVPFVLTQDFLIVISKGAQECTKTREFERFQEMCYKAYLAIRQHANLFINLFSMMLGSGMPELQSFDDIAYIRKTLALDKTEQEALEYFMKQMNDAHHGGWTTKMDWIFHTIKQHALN
Sequence of Phosphatidylinositol 4,5-bisphosphate 3-kinase catalytic subunit beta isoform (P42338 whole entry, canonical isoform): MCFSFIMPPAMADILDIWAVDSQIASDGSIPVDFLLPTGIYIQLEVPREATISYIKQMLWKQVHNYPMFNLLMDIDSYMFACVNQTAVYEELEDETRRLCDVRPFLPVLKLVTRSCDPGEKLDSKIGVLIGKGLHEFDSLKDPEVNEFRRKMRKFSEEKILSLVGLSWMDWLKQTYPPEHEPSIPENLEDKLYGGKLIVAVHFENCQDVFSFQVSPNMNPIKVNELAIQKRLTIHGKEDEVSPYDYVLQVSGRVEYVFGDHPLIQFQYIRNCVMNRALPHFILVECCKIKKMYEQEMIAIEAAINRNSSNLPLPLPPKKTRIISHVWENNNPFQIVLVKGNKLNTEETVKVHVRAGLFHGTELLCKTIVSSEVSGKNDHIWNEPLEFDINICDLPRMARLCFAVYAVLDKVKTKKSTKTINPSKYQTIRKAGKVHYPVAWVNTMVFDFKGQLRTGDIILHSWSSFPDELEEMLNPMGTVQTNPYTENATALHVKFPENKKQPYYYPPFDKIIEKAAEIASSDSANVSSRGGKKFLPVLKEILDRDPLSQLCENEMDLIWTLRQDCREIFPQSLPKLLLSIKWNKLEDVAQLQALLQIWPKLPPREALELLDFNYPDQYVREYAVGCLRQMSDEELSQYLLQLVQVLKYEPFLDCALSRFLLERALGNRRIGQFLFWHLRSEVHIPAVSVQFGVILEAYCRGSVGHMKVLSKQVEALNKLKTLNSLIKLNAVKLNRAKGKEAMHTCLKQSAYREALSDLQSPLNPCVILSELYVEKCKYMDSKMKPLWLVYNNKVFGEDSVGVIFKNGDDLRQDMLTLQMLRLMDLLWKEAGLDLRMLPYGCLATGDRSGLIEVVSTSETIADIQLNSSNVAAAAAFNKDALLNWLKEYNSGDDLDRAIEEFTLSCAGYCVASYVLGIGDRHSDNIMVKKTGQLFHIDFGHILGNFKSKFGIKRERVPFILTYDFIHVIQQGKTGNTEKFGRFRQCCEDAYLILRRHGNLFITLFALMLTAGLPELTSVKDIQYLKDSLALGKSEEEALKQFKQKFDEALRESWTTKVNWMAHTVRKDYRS
Sequence of Phosphatidylinositol 4,5-bisphosphate 3-kinase catalytic subunit gamma isoform (P48736 whole entry, canonical isoform): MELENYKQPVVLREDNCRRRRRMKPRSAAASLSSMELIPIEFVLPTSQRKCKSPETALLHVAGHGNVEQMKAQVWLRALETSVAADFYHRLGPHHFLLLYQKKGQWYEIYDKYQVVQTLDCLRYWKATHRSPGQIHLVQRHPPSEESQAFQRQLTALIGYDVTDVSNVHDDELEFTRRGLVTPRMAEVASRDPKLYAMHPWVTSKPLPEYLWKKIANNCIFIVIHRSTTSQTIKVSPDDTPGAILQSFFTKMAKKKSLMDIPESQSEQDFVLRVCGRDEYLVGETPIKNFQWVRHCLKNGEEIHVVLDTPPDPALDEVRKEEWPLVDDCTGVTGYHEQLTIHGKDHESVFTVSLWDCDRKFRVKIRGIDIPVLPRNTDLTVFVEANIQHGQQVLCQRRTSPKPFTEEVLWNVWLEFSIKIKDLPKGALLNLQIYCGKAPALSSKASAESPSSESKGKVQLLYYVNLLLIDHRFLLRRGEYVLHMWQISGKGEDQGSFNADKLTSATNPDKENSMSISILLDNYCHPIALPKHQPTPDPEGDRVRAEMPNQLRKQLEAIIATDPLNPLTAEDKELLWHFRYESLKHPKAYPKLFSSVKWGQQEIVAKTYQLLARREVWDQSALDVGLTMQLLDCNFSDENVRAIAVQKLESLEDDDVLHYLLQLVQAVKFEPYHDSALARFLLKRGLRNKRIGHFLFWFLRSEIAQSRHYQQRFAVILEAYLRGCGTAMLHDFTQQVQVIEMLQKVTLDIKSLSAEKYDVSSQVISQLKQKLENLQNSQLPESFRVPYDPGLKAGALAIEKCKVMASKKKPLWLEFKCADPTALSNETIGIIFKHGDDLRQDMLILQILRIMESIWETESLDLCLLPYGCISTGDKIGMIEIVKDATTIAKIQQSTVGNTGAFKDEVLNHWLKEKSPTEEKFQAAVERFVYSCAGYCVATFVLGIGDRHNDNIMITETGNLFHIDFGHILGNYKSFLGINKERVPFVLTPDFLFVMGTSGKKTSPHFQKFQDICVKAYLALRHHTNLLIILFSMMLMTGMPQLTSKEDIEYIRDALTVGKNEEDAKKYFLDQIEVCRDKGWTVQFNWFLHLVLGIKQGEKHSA

SMILES | IC50 [1] [nM] | Ratio IC50 (Homo sapiens) | IC50 [2] [nM] | further results
Cc1ncc(-c2cc3c(-c4ccncc4)ncnc3s2)cc1NS(=O)(=O)c1ccc(F)cc1F | 1.7 | 203 | 345 | –
COc1ncc(-c2cnc3nc(N)nc(-c4ccncc4)c3c2)cc1NS(=O)(=O)c1ccc(F)cc1F | – | 0.52 | – | –
COc1ncc(-c2cc3c(-c4ccncc4)ncnc3s2)cn1 | 3490 | – | – | –
COc1ncc(-c2ccc3ncnc(-c4ccncc4)c3c2)cc1NS(=O)(=O)c1ccc(F)cc1F | 0.095 | 2.1 | 0.2 | –
COc1ncc(-c2cc3c(-c4ccncc4)ncnc3s2)cc1NS(=O)(=O)c1ccc(Cl)s1 | 1.3 | 52 | 67.9 | –
COc1ncc(-c2ccc3nncc(-c4ccncc4)c3c2)cc1NS(=O)(=O)c1ccc(F)cc1F | 0.27 | 80 | 21.6 | –
COc1ncc(-c2cc3c(-c4ccncc4)ccnc3cn2)cc1NS(=O)(=O)c1ccc(F)cc1F | 1.02 | 3 | 3.04 | –
COc1ncc(-c2cnc3ncnc(-c4ccncc4)c3c2)cc1NS(=O)(=O)c1ccc(F)cc1F | 51.7 | 1.2 | 62.3 | –
COc1ncc(-c2cnc3nccc(-c4ccncc4)c3c2)cc1NS(=O)(=O)c1ccc(F)cc1F | 34.7 | 1.9 | 66.7 | –
COc1ncc(-c2ccc3nc(N)nc(-c4ccncc4)c3c2)cc1NS(=O)(=O)c1ccc(F)cc1F | 0.07 | 4.1 | 0.29 | –
COc1ncc(-c2cc3c(-c4ccncc4)ncnc3s2)cc1F | > 2500 | – | – | –
COc1ncc(-c2cc3c(-c4ccncc4)ncnc3s2)cc1NS(=O)(=O)c1ccc(C#N)cc1 | 3.6 | 100 | 363 | –
O=S(=O)(Nc1cc(-c2cc3c(-c4ccncc4)ncnc3s2)cnc1Cl)c1ccc(F)cc1 | 0.3 | 146 | 43.7 | –
COc1ncc(-c2ccc3nccc(-c4ccncc4)c3c2)cc1NS(=O)(=O)c1ccc(F)cc1F | 0.1 | 7.5 | 0.75 | –

Continued, in another order:

IC50 [1] [nM] | Ratio IC50 (Homo sapiens) | IC50 [2] [nM] | SMILES | further results
72.3 | – | – | COc1ncc(-c2sc3ncnc(-c4ccncc4)c3c2C)cc1NS(=O)(=O)c1ccc(F)cc1F | –
1230 | – | – | COc1ccc(-c2cc3c(-c4ccncc4)ncnc3s2)cn1 | –
0.15 | 172 | 25.8 | O=S(=O)(Nc1cc(-c2cc3c(-c4ccncc4)ncnc3s2)cnc1Cl)c1ccc(Cl)s1 | –
43.1 | – | – | COc1ncc(-c2cc3c(-c4ccncc4)ncnc3s2)cc1NS(C)(=O)=O | –
0.23 | 233 | 53.6 | O=S(=O)(Nc1cc(-c2cc3c(-c4ccncc4)ncnc3s2)cnc1Cl)c1ccc(F)cc1F | efflux ratio [3]: 1.4; Papp A→B at 1.5 h, 10 µM [4]: 4.8 ×10⁻⁶ cm/s; IC50 [5]: 3.6 nM; IC50 (T47D): 1520 nM; IC50 [6]: 10.2 nM; IC50 (U-87 MG): 4430 nM; IC50 (A549): 8440 nM; IC50 [7]: 2940 nM; IC50 [8]: 3.1 nM; Papp B→A at 1.5 h, 10 µM [9]: 6.9 ×10⁻⁶ cm/s; IC50 (NCI-H1975): 2200 nM; Papp at 5 h [10]: 7 ×10⁻⁶ cm/s; IC50 (SK-OV-3): 5200 nM
2.07 | 105 | 218 | COc1ncc(-c2cc3c(-c4ccncc4)ncnc3s2)cc1NS(=O)(=O)c1ccc(F)cc1F | IC50 [11]: 84.6 nM; efflux ratio [3]: 0.8; Papp A→B at 1.5 h, 10 µM [4]: 5.6 ×10⁻⁶ cm/s; IC50 [5]: 22.5 nM; IC50 (T47D): 660 nM; IC50 [6]: 21.1 nM; IC50 (U-87 MG): 4400 nM; IC50 (A549): 3180 nM; IC50 [7]: 420 nM; IC50 [8]: 13.3 nM; Papp B→A at 1.5 h, 10 µM [9]: 4.5 ×10⁻⁶ cm/s; IC50 (NCI-H1975): 1070 nM; Papp at 5 h [10]: 8 ×10⁻⁶ cm/s; IC50 (SK-OV-3): 3740 nM
17 | – | – | COc1ncc(-c2cc3c(-c4ccncc4)ncnc3s2)cc1NS(=O)(=O)c1ccc(C(F)(F)F)cc1 | –

Reference: ChEMBL document CHEMBL3576869 (ACS Med Chem Lett, 2015)
